# High-throughput results: PubChem, Sanford-Burnham Center for Chemical Genomics
# In the library only some 2.9% were active in any assay of this set; here they are far more common.
# Apaf1 inhib = inhibitors of human Apaf-1 apoptosome, primary screen, biochemical, DEVD-Rh110 fluorescence, uHTS | Apoptotic protease-activating factor 1 (Homo sapiens), O14727 | reconstituted apoptosome caspase-3 activity | inhibition, % at 20 µM | hit rate 0.71% among 330,000; active means inhibition of at least 40% at 20 µM;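 further: plate controls were DMSO wells for no effect and DEVD-CHO caspase inhibitor wells for full effect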
#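 Material: biochemical Apaf-1 apoptosome reconstitution. Medium: Hepes buffer, pH 7.5. Also added: cytochrome c activation, bis-DEVD rhodamine 110 substrate. Timing: 30 min compound preincubation, 50 min activation, room temperature. Measured by: rhodamine 110 fluorescence at Ex 480/Em 540 nm.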
# SENP6 block = SENP6 protease inhibitors, primary screen, biochemical, luminescence, uHTS; hit rate 1.8% among 330,000; Recombinant SENP6 catalytic domain, aminoluciferin luminescence; Sentrin-specific protease 6 (Homo sapiens), Q9GZR1; inhibition, % at 10 µM;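 active means inhibition above about 50% at the single tested dose, limit read from the data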;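 further: plate controls were DMSO wells with enzyme for no effect and DMSO wells lacking enzyme for full effect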
# SENP1 FRET inh = human SENP1 catalytic domain inhibitors, primary screen, biochemical, FRET, uHTS. Sentrin-specific protease 1 (Homo sapiens), Q9P0U3. recombinant SENP1 catalytic domain, CyPet-SUMO1-YPet FRET cleavage. inhibition, % at 10 µM. hit rate 0.21% among 360,000. AID 624204, 2012;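 active means inhibition at least 30% at 10 µM, raw YFP signal under a set limit, fluorescence ratio 0.5 to 1.5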;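 further: 0% = enzyme with DMSO and 100% = no enzyme wells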
#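 System: Recombinant human SENP1 catalytic domain, His6-tagged | Incubation: Enzyme reaction for 50 min at room temperature, dark | Medium: Tris pH 8 with BME, BSA, NP40 and catalase | Also added: 25 nM SUMO1 FRET substrate | Compound: 10 µM single point, 0.5% DMSO | Measured by: FRET fluorescence in CFP and YFP emission channels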
# SENP8 block-1 = human SENP8 protease inhibitors, primary screen, biochemical, fluorescence, Nedd8 protein substrate, uHTS. Sentrin-specific protease 8 (Homo sapiens), Q96LD8. recombinant SENP8. inhibition, % at 20 µM. hit rate 0.64% among 360,000. AID 602440, 2012; in the data active means inhibition mostly above about 40%, no sharp cut-off; inactive means mostly below about 27%
# Target sequence (Q96LD8 whole entry, looked up): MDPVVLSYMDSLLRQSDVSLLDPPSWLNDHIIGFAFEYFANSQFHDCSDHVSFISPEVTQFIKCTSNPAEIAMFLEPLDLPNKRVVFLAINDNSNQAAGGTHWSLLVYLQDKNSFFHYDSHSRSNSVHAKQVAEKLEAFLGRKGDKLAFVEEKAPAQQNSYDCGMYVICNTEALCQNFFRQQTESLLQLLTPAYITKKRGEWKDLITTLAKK
# SENP7 inh = SENP7 protease inhibitors, primary screen, biochemical, luminescence, uHTS. Sentrin-specific protease 7 (Homo sapiens), Q9BQF6. recombinant SENP7, Z-RLRGG-aminoluciferin luminescence, 40 min. inhibition, % at 5 µM. hit rate 1.5% among 330,000. AID 434973, 2010;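 active means inhibition above about 50% at the single test dose, limit read from the data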;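 further: plate controls were DMSO with enzyme for no effect and no enzyme buffer wells for full effect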
# Target sequence (Q9BQF6 706-1050 limits assumed): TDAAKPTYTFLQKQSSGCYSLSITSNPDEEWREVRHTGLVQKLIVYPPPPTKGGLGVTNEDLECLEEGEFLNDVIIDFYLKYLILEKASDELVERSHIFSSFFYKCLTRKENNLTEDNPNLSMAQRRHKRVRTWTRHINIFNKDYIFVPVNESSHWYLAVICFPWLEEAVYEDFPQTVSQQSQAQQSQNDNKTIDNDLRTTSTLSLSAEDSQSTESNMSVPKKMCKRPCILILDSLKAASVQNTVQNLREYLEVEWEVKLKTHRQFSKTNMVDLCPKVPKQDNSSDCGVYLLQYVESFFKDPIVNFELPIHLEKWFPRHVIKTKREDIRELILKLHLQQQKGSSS
# SENP8 block-2 = SENP8 protease inhibitors, primary screen, biochemical, luminescence; Sentrin-specific protease 8 (Homo sapiens), Q96LD8; purified SENP8, Z-RLRGG-aminoluciferin cleavage; AID 2540, 2010; inhibition, % at 10 µM; hit rate 1.2% among 330,000; in the data active means inhibition above about 50%
# * = called active by the depositor; x = not tested or not shown.
SMILES,Apaf1 inhib,SENP6 block,SENP1 FRET inh,SENP8 block-1,SENP7 inh,SENP8 block-2
c1ccc(Oc2cccc(Oc3ccccc3)n2)cc1,-1.5,-24.0,-0.1,3.7,-1.0,-1.0
CCC(C(=O)Nc1c(C)cccc1C)n1c(-c2ccc(-c3ccccc3)cc2)nc2ccccc21 (centres undefined),x,x,2.2,-369.6,x,x
COc1cc(C2C3=C(COC3=O)Oc3cc4c(cc32)OCO4)cc(OC)c1OC (centres undefined),x,x,0.2,43.5*,x,x
O=C(NCc1ccccn1)C1CCCN(S(=O)(=O)c2cc(Cl)ccc2Cl)C1 (centres undefined),x,x,2.6,43.0*,x,x
Cc1cc(O)ccc1N/C=C/c1onc(C)c1[N+](=O)[O-],-4.0,87.4*,23.1,26.5,96.6*,46.7
COC(=O)/C(=C/Nc1ccccc1)[N+](=O)[O-],-14.9,-7.4,1.2,2.8,-7.4,1.0
O=C(/C=C/Nc1ccc(F)c(F)c1)c1ccc(Br)cc1,-103.2,48.3,-63.4,-157.2,67.4*,37.1
Cc1ccc(C)c2[nH]c(=O)c(C(c3nnnn3Cc3ccccc3)N3CCc4ccccc4C3)cc12 (centres undefined),67.3*,65.8*,-35.4,-31.7,45.8,34.3
CC(=O)CCc1ccc(OCC(O)CNC2CCCc3ccccc32)cc1 (centres undefined),65.0*,6.8,-1.5,-0.6,4.4,2.4
CCOC(=O)C1CCCN(C(=O)c2cc(S(=O)(=O)N3CCCCCC3)ccc2OC)C1 (centres undefined),49.1*,-4.0,0.3,-0.5,-1.4,-0.7
O=c1c2cc(O)c(O)cc2oc2cc(O)c(C3OC(CO)C(O)C(O)C3O)c(O)c12 (centres undefined),-24.8,-18.6,36.6*,17.6,0.4,1.7
O=C1/C(=C/c2ccc(Br)cc2)Oc2cc(O)ccc21,9.1,56.1*,-21.8,-299.2,21.2,53.1*
C[C@H](CO)N1C[C@H](C)[C@@H](CN(C)Cc2ccccc2)Oc2c(NC(=O)Cc3ccccc3)cccc2C1=O,22.2,-18.1,3.8,14.1,-3.7,5.8
O=C(O)c1ccc(-c2nc(-c3ccccc3)cs2)cc1,10.4,97.1*,2.8,-86.7,89.1*,92.0*
O=C(Nc1ccc(S(=O)(=O)N2CCCCC2)cc1)c1ccc(CN2CCc3ccccc3C2)cc1,13.9,2.6,2.1,53.1*,-6.1,1.4
O=C(COc1ccccc1[N+](=O)[O-])N/N=C/c1cccc(OC(=O)c2ccc3c(c2)OCO3)c1,-3.4,71.2*,2.0,9.7,77.2*,41.7
Cc1ccnc2c1ccc1c(C)ccnc12,44.5*,-14.5,0.4,8.8,-12.5,-13.7
Oc1ccc(N=Nc2ccccc2)o1,0.6,-13.3,1.8,14.4,-7.4,4.1
COc1ccc(-c2cc3cc(OC)c(OC)cc3cn2)cc1,15.8,-13.7,1.0,-340.0,47.5,32.6
COc1ccc(N(/N=C2\Sc3ccccc3C2=O)C(C)=O)cc1,x,x,2.7,51.6*,x,x
O=c1n2c(c(O)n1C1CCCCC1)C(c1ccccc1)=Nc1ccccc1C2,x,x,5.0,28.6,x,x
O=C1CC(c2ccco2)Cc2nc(N3CCc4ccccc4C3)ncc21 (centres undefined),37.7,12.9,30.6*,-33.8,5.0,3.1
NC(=O)c1ccc(NC(=O)COC(=O)c2cccc(Oc3ccccc3)c2)cc1,-13.0,-1.4,-3.8,10.5,3.6,-3.7
C#CCOCCOCCOCCNc1nc(N2CCOCC2)nc(N2CCN(C(=O)CCCCCCCCCCNC(=O)[C@@H]([C@H](C)CC)n3cc(CCCCCN)nn3)CC2)n1,19.6,-9.8,1.7,6.3,-1.4,-7.1
Cc1ccc(Oc2nc(CN3CCOCC3)nc3sc4c(c23)CCC(C)C4)cc1C (centres undefined),29.8,-12.5,0.8,7.3,-0.7,-13.3
SMILES,Apaf1 inhib,SENP6 block,SENP1 FRET inh,SENP8 block-1,SENP7 inh,SENP8 block-2
O=C1c2ccccc2C(=O)C1(O)O,68.0*,57.0*,x,x,43.9,62.1*
C[C@H](CO)N1C[C@H](C)[C@@H](CN(C)Cc2ccncc2)Oc2c(NC(=O)Cc3ccccc3)cccc2C1=O,-1.2,10.2,-0.7,15.0,2.3,5.1
O=[N+]([O-])c1cc(Cl)cc(/C=N/n2cnnc2)c1O,-1.1,-9.0,9.7,47.2*,-8.4,-6.1
Cc1ccc(NC(=O)N2CCc3ccccc3C2)cc1C,-9.6,-11.0,-2.1,4.1,-3.9,-4.0
CCc1nc2c(OCc3ccccc3)cccn2c1N(C)C(=O)C(C)C,x,x,0.8,5.9,x,x
O=C(CSc1nnc(NC(=O)c2ccc3c(c2)OCO3)s1)NCc1ccco1,15.0,3.4,0.7,-84.3,64.5*,-0.1
Cc1occc1C(=O)N/N=C/c1ccc2c(c1)OCO2,-25.4,100.2*,1.3,2.6,98.9*,95.6*
CN1C[C@@H]2[C@@H]3C(=O)N(Cc4ccccc4)C(=O)[C@@H]3[C@](C)(C1=O)N2C(=O)c1ccc(Cl)cc1,-5.9,-8.8,2.2,5.0,-2.6,6.1
CN(C)c1ccc(/C=N\NC(=O)c2csnn2)cc1,5.8,32.0,1.5,-7.7,40.1,13.4
CC(=O)c1ccc(NC(=S)Nc2cccc3ccccc23)cc1,44.6*,91.2*,-4.9,-389.7,52.9*,64.5*
CN=C1N(C)C[C@@H]2[C@@H]3C(=O)N(C)C(=O)[C@@H]3[C@](Cc3ccccc3)(C(=O)OC)N12,4.3,x,1.7,2.4,16.8,x
